Test results from ChEMBL document CHEMBL2331187, “Efficient synthesis of 3H,3'H-spiro[benzofuran-2,1'-isobenzofuran]-3,3'-dione as novel skeletons specifically for influenza virus type B inhibition” (Eur J Med Chem, 2013).

Tests used:
[1] = tested on: Influenza B virus; assay: Antiviral activity against Influenza B virus (B/Brisbane/60/2008) infected in MDCK cells assessed as inhibition of virus-induced cytopathogenicity at 1 hr post-infection measured after 3 days by fluorescein-diacetate based fluorimetric analysis; type: functional, cell-based; details: B/Brisbane/60/2008, MDCK
Procedure, shortened: (§1)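 Confluent MDCK monolayers were mock-infected or infected with about 50-100 PFU of influenza virus per well. At read-out the medium was removed and cells were stained with fluorescein diacetate in PBS for 20 min at 35 °C. Fluorescence was read at ex 485/em 538 nm. CC50 and EC50 were derived from the fluorescence, and the selectivity index was taken as CC50/EC50.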

[2] = tested on: Influenza B virus; assay: Antiviral activity against Influenza B virus (B/Lee/40) infected in MDCK cells assessed as inhibition of virus-induced cytopathogenicity at 1 hr post-infection measured after 3 days by fluorescein-diacetate based fluorimetric analysis; type: functional, organism-based; details: B/Lee/1940, MDCK; procedure, shortened: as §1
[3] = tested on: Influenza B virus; assay: Antiviral activity against Influenza B virus (B/Taiwan/2/62) infected in MDCK cells assessed as inhibition of virus-induced cytopathogenicity at 1 hr post-infection measured after 3 days by fluorescein-diacetate based fluorimetric analysis; type: functional, organism-based; procedure, shortened: as §1
[4] = tested on: Influenza B virus; assay: Antiviral activity against Influenza B virus (B/Panama/45/1990) infected in MDCK cells assessed as inhibition of virus-induced cytopathogenicity at 1 hr post-infection measured after 3 days by fluorescein-diacetate based fluorimetric analysis; type: functional, cell-based; details: B/Panama/45/1990, MDCK; procedure, shortened: as §1
[5] = tested on: Influenza A virus; assay: Antiviral activity against Influenza A virus (A/Taiwan/1/1986(H1N1)) infected in MDCK cells assessed as inhibition of virus-induced cytopathogenicity at 1 hr post-infection measured after 3 days by fluorescein-diacetate based fluorimetric analysis; type: functional, organism-based; procedure, shortened: as §1
[6] = Cytotoxicity against MDCK cells after 3 days by fluorescein diacetate-based fluorimetric analysis; type: cell-based, Canis lupus familiaris; details: dog; procedure, shortened: as §1
[7] = tested on: MDCK; assay: Cytotoxicity against MDCK cells assessed as cell death at 500 uM after 3 days by fluorescein diacetate-based fluorimetric analysis; set-up: species or system Canis lupus familiaris; details: dog, 72 h
[8] = Selectivity ratio of CC50 for MDCK cells to EC50 for Influenza B virus (B/Panama/45/1990); type: ADME, cell-based; details: dog, read-out: Ratio CC50/EC50; procedure, shortened: as §1
[9] = tested on: Human immunodeficiency virus 2; assay: Antiviral activity against Human immunodeficiency virus 2 ROD infected in MT4 cells assessed as inhibition of virus-induced cytopathogenicity by MTT assay; type: functional, organism-based; details: Human immunodeficiency virus 2, ISOLATE ROD
Procedure, shortened: (§2)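 MTT-based CPE assay in MT4 cells. CC50 is the concentration that reduces viability of uninfected MT4 cells by 50%. EC50 is the concentration that improves viability of HIV-infected cells by 50%.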

[10] = Cytotoxicity against human MT4 cells by MTT assay; type: cell-based; procedure, shortened: as §2
[11] = tested on: Human immunodeficiency virus 1; assay: Antiviral activity against Human immunodeficiency virus 1 3B infected in MT4 cells assessed as inhibition of virus-induced cytopathogenicity by MTT assay; type: functional, organism-based; procedure, shortened: as §2
[12] = tested on: Human alphaherpesvirus 2; assay: Antiviral activity against Herpes simplex virus 2 MS infected in Vero cells assessed as inhibition of virus-induced cytopathogenicity by MTT assay; type: functional, organism-based; details: Human alphaherpesvirus 2, MS
Procedure, shortened: (§3)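 MTT-based CPE assay in Vero cells with HSV-1 strain F or HSV-2 strain MS. CC50 is the concentration that reduces viability of uninfected Vero cells by 50%. EC50 is the concentration that improves viability of HSV-infected cells by 50%.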

[13] = tested on: Human alphaherpesvirus 1; assay: Antiviral activity against Herpes simplex virus 1 F infected in Vero cells assessed as inhibition of virus-induced cytopathogenicity by MTT assay; type: functional, organism-based; details: Human alphaherpesvirus 1, strain F; procedure, shortened: as §3
[14] = Cytotoxicity against african green monkey Vero cells by MTT assay; type: cell-based; details: chlorocebus sabaeus; procedure, shortened: as §3

Compound: CCc1ccc2c(c1)OC1(OC(=O)c3ccccc31)C2=O (configuration not stated)
- EC50 [1]: 32.2 µM
- EC50 [2]: 34.4 µM
- EC50 [3]: 12.1 µM
- EC50 [4]: 11.2 µM
- EC50 [5]: 34.6 µM
- CC50 at 72 h [6]: 103 µM

Compound: O=C1OC2(Oc3cc(Cl)ccc3C2=O)c2ccccc21 (configuration not stated)
- EC50 [4]: > 500 µM
- EC50 [5]: > 500 µM
- CC50 at 72 h [6]: > 500 µM

Compound: COc1cc2c(cc1OC)C1(OC2=O)Oc2cc(C(C)C)ccc2C1=O (configuration not stated)
- Activity [7]: 47%
- selectivity ratio [8]: > 15
- EC50 [4]: 33.3 µM
- EC50 [5]: > 500 µM
- CC50 at 72 h [6]: > 500 µM

Compound: COc1cccc2c1OC1(OC(=O)c3ccccc31)C2=O (configuration not stated)
- EC50 [1]: 81.1 µM
- EC50 [2]: 58.2 µM
- EC50 [3]: 42.3 µM
- EC50 [4]: 23.6 µM
- EC50 [5]: 126 µM
- CC50 at 72 h [6]: 253 µM

Compound: O=C1OC2(Oc3c(cccc3-c3ccccc3)C2=O)c2ccccc21 (configuration not stated)
- selectivity ratio [8]: < 5
- EC50 [1]: 11.2 µM
- EC50 [2]: 12.2 µM
- EC50 [3]: 8.3 µM
- EC50 [4]: 4.3 µM
- EC50 [5]: 12.9 µM
- CC50 at 72 h [6]: 29.2 µM

Compound: Cc1cc(C)c2c(c1)OC1(OC(=O)c3ccccc31)C2=O (configuration not stated)
- EC50 [1]: > 500 µM
- EC50 [2]: > 500 µM
- EC50 [3]: > 500 µM
- EC50 [4]: > 500 µM
- EC50 [5]: 11.4 µM
- CC50 at 72 h [6]: > 500 µM

Compound: NC(=O)c1nc(F)cnc1O [FAVIPIRAVIR]
- EC50 [1]: 1.32 µM
- EC50 [2]: 1.93 µM
- EC50 [3]: 2.84 µM
- EC50 [4]: 1.94 µM
- EC50 [5]: 6.95 µM
- CC50 at 72 h [6]: > 100 µM

Compound: CCOC(=O)c1ccc2c(c1)C(=O)C1(OC(=O)c3ccccc31)O2 (configuration not stated)
- EC50 [4]: > 500 µM
- EC50 [5]: > 500 µM
- CC50 at 72 h [6]: > 500 µM

Compound: Cc1ccc2c(c1)OC1(OC(=O)c3ccccc31)C2=O (configuration not stated)
- EC50 [1]: 46.9 µM
- EC50 [2]: 59.9 µM
- EC50 [3]: 31.2 µM
- EC50 [4]: 25.7 µM
- EC50 [5]: 27.8 µM
- CC50 at 72 h [6]: 376 µM

Compound: O=C1OC2(Oc3ccc(-c4ccccc4)cc3C2=O)c2ccccc21 (configuration not stated)
- selectivity ratio [8]: < 5
- EC50 [1]: 12.1 µM
- EC50 [2]: 14.1 µM
- EC50 [3]: 10.8 µM
- EC50 [4]: 6.6 µM
- EC50 [5]: > 30.3 µM
- CC50 at 72 h [6]: 30.3 µM

Compound: O=C1OC2(Oc3cc(-c4ccccc4)ccc3C2=O)c2ccccc21 (configuration not stated)
- selectivity ratio [8]: < 5
- EC50 [4]: < 6.2 µM
- EC50 [5]: 7.6 µM
- CC50 at 72 h [6]: 36.3 µM

Compound: CC(C)c1ccc2c(c1)OC1(OC(=O)c3ccccc31)C2=O (configuration not stated)
- EC50 [4]: 44.9 µM
- EC50 [5]: 148 µM
- CC50 at 72 h [6]: 314 µM

Compound: O=C1OC2(Oc3cc4ccccc4cc3C2=O)c2ccccc21 (configuration not stated)
- EC50 [1]: 132 µM
- EC50 [2]: 159 µM
- EC50 [3]: 39.4 µM
- EC50 [4]: 96.1 µM
- EC50 [5]: 206 µM
- CC50 at 72 h [6]: > 500 µM

Compound: CCCc1ccc2c(c1)C(=O)C1(OC(=O)c3ccccc31)O2 (configuration not stated)
- EC50 [1]: 27.6 µM
- EC50 [2]: 33.7 µM
- EC50 [3]: 25 µM
- EC50 [4]: 9.8 µM
- EC50 [5]: 30.8 µM
- CC50 at 72 h [6]: 100 µM

Compound: Cc1ccc2c(c1)C(=O)C1(OC(=O)c3ccccc31)O2 (configuration not stated)
- EC50 [1]: 28 µM
- EC50 [2]: 32.8 µM
- EC50 [3]: 24.8 µM
- EC50 [4]: 7.6 µM
- EC50 [5]: 32.9 µM
- CC50 at 72 h [6]: 293 µM

Compound: Nc1ccc2c(c1)OC1(OC(=O)c3ccccc31)C2=O (configuration not stated)
- EC50 [4]: 27.4 µM
- EC50 [5]: 49 µM
- CC50 at 72 h [6]: 305 µM

Compound: O=c1[nH]cnc2c1ncn2[C@H]1CC[C@@H](CO)O1 [DIDANOSINE]
- EC50 [9]: 34.7 µM
- CC50 [10]: > 500 µM
- EC50 [11]: 7.8 µM

Compound: O=C1OC2(Oc3c(ccc4ccccc34)C2=O)c2ccccc21 (configuration not stated)
- EC50 [4]: < 6.2 µM
- EC50 [5]: < 6.2 µM
- CC50 at 72 h [6]: 40.4 µM

Compound: NC12CC3CC(CC(C3)C1)C2 [AMANTADINE]
- EC50 [1]: > 100 µM
- EC50 [2]: > 100 µM
- EC50 [3]: > 100 µM
- EC50 [4]: > 100 µM
- EC50 [5]: 0.6 µM
- CC50 at 72 h [6]: > 100 µM

Compound: O=C1OC2(Oc3c(Cl)ccc(Cl)c3C2=O)c2ccccc21 (configuration not stated)
- EC50 [4]: 18.4 µM
- EC50 [5]: 25.5 µM
- CC50 at 72 h [6]: 86 µM

Compound: Cc1cc2c(c(C)c1C)C(=O)C1(OC(=O)c3ccccc31)O2 (configuration not stated)
- EC50 [1]: 103 µM
- EC50 [2]: 254 µM
- EC50 [3]: 23.2 µM
- EC50 [4]: 11 µM
- EC50 [5]: > 500 µM
- CC50 at 72 h [6]: > 500 µM

Compound: Nc1nc2c(ncn2COCCO)c(=O)[nH]1 [ACYCLOVIR]
- EC50 [12]: 58.6 µM
- EC50 [13]: 1.7 µM
- CC50 [14]: > 50 µM

Compound: O=C1OC2(Oc3c(Cl)cccc3C2=O)c2ccccc21 (configuration not stated)
- EC50 [1]: 96.3 µM
- EC50 [2]: 227 µM
- EC50 [3]: 61.4 µM
- EC50 [4]: 21.7 µM
- EC50 [5]: 174 µM
- CC50 at 72 h [6]: > 500 µM

Compound: Cc1cc2c(cc1C)C1(OC2=O)Oc2cc(C(C)C)ccc2C1=O (configuration not stated)
- EC50 [4]: > 500 µM
- EC50 [5]: 321 µM
- CC50 at 72 h [6]: > 500 µM

Compound: O=C1OC2(Oc3ccc(Cl)cc3C2=O)c2ccccc21 (configuration not stated)
- EC50 [1]: 28.6 µM
- EC50 [2]: 38.8 µM
- EC50 [3]: 21.7 µM
- EC50 [4]: 7.8 µM
- EC50 [5]: 25.2 µM
- CC50 at 72 h [6]: 153 µM

Compound: Nc1ccn([C@H]2CC[C@@H](CO)O2)c(=O)n1 [ZALCITABINE]
- EC50 [9]: 0.4 µM
- CC50 [10]: 75.2 µM
- EC50 [11]: 0.4 µM

Compound: O=C1OC2(Oc3cc4c(cc3C2=O)CCC4)c2ccccc21 (configuration not stated)
- EC50 [1]: 4.8 µM
- EC50 [2]: 10.6 µM
- EC50 [3]: 5.7 µM
- EC50 [4]: 2.1 µM
- EC50 [5]: 9.8 µM
- CC50 at 72 h [6]: 80.4 µM

Compound: Cc1ccc2c(c1C)OC1(OC(=O)c3ccccc31)C2=O (configuration not stated)
- EC50 [1]: 23.5 µM
- EC50 [2]: 32 µM
- EC50 [3]: 28.9 µM
- EC50 [4]: 9.9 µM
- EC50 [5]: 7.1 µM
- CC50 at 72 h [6]: 370 µM

Compound: Cc1cccc2c1OC1(OC(=O)c3ccccc31)C2=O (configuration not stated)
- EC50 [1]: 104 µM
- EC50 [2]: 199 µM
- EC50 [3]: 53 µM
- EC50 [4]: 24.7 µM
- EC50 [5]: 83.2 µM
- CC50 at 72 h [6]: > 500 µM

Compound: O=C1OC2(Oc3ccccc3C2=O)c2ccccc21 (configuration not stated)
- selectivity ratio [8]: 20
- EC50 [4]: 88.1 µM
- EC50 [5]: > 500 µM
- CC50 at 72 h [6]: > 500 µM

Compound: CCc1ccc2c(c1)C(=O)C1(OC(=O)c3ccccc31)O2 (configuration not stated)
- EC50 [1]: 25.4 µM
- EC50 [2]: 31.2 µM
- EC50 [3]: 9.3 µM
- EC50 [4]: 7.5 µM
- EC50 [5]: 28.1 µM
- CC50 at 72 h [6]: 112 µM

Compound: Cc1ccc(C)c2c1OC1(OC(=O)c3ccccc31)C2=O (configuration not stated)
- EC50 [1]: 42.7 µM
- EC50 [2]: > 187 µM
- EC50 [3]: 66.6 µM
- EC50 [4]: > 187 µM
- EC50 [5]: > 187 µM
- CC50 at 72 h [6]: 187 µM

Compound: COc1ccc2c(c1)OC1(OC(=O)c3ccccc31)C2=O (configuration not stated)
- EC50 [4]: > 500 µM
- EC50 [5]: > 500 µM
- CC50 at 72 h [6]: > 500 µM
